Screening results deposited in PubChem by several laboratories.
Only some compounds are listed: those with a hit (about 1.8% of all), similar ones and a draw of the others.
TNF necrop inh: inhibitors of TNF-alpha induced necroptosis in Jurkat FADD-/- cells; Jurkat FADD-/- TNF necroptosis rescue, ATP luminescence, 24 h; 0 = TNF only, 100 = no-TNF cells; activation (protection from cell death), % at 10 µM; actives 0.068% (n = 220,000);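 active = activation, meaning protection from cell death, of at least 50% relative to plate controls; inactive = activation below 50%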;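 note: necroptosis triggered by 40 ng/mL TNF-alpha added together with compound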
Dynein transport: dynein cargo transport inhibition; 3617.4 mouse cells, GR-EGFP nuclear translocation imaging; test concentration mostly 20 µM; stimulated with dexamethasone, 1 µM; stronger effect = lower value; z-score, hits read low; actives 0.47% (n = 220,000);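 active = plate z-score of nuclear minus cytoplasmic receptor signal below a set negative limit, without overly bright fluorescence or cell loss, cut at about -3.5 in these data, passing the limit was not always enough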;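 note: z-score of nuclear minus cytoplasmic ring GR-EGFP intensity difference per well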
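Buffer or medium: tetracycline-free induction medium containing charcoal-stripped FBS / Reagent: dexamethasone agonist, 1.0 µM final, for 30 min / Technique: automated 10x imaging of fixed Hoechst-stained cells / Times: induction 48 h, compound 1 h, agonist 30 min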
HSV replic up: HSV replication enhancement; maximum fold increase; actives 0.005% (n = 220,000); HSV replication augmentation in cells, fold increase; in the data active = maximum fold increase above about 1.5; tested in PC3 cells
Autophagy HCS: autophagy modulation, high-content screen | MEF GFP-LC3 puncta imaging; test concentration mostly 10 µM | calls only at 10 µM (by protocol) | actives 0.98% (n = 190,000);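 active = percentage of spot-positive cells more than 3 SD above its plate mean, without a fluorescence outlier flag or 80% toxicity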;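 note: spot-positive cell cutoff set from DMSO-treated cells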
Furin inh: blocks human furin protease activity. P09958. purified furin, fluorogenic substrate cleavage. inhibition, % at 20 µM or 30 µM. actives 0.061% (n = 220,000). AID 463115; in the data active = inhibition above about 25%
Target sequence (P09958 108-714 limits assumed): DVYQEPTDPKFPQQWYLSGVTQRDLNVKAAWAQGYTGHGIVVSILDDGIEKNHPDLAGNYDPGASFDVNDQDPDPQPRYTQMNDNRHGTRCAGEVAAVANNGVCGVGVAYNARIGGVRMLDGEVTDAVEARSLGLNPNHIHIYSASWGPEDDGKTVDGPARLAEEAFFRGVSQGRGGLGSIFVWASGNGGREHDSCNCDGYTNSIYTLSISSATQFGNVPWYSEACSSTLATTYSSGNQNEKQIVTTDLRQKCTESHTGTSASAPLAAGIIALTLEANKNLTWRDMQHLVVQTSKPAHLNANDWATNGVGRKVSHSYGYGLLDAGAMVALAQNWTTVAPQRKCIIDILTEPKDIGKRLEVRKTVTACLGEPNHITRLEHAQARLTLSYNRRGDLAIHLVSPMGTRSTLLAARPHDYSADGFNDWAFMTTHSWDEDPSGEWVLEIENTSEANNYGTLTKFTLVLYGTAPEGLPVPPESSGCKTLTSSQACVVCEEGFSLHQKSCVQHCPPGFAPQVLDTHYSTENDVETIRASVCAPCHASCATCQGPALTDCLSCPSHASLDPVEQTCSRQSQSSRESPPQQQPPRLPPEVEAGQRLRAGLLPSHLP
L929 necroptosis: blocks zVAD induced death of L929 cells | L929 zVAD necroptosis rescue, ATP luminescence, 24 h; with zVAD 60 µM | viability rescue, % at 10 µM | actives 0.38% (n = 220,000) | AID 1377;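 active = activation, scaled between plate controls, above about 75%, limit read from the data; inactive = activation under that limit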;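 note: 0% = zVAD with DMSO and 100% = DMSO alone without zVAD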
zVAD necrop conf: confirmed blocker of zVAD induced death in L929 cells | shares compounds with L929 necroptosis | L929 zVAD-induced necroptosis rescue, ATP luminescence, 24 h | activation (protection from necroptosis), % at 10 µM | actives 16% (n = 760);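 active = mean protection from necroptosis of at least 50% over duplicate tests; inactive = mean protection below 50%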;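 note: 0% = cells with zVAD alone and 100% = vehicle cells without zVAD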
Dynein inh conf: dynein cargo transport inhibition, confirmation. calls only at 20 µM. 3617.4 GR-EGFP nuclear translocation imaging, dexamethasone-induced. actives 69% (n = 1,000). AID 463116. shares compounds with Dynein transport;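 active = inhibition of receptor movement into the nucleus at or above a set limit in both runs, with normal cell brightness and cell count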;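 note: dexamethasone at 1 µM final in well for 30 min; nuclear minus cytoplasmic GR-EGFP mean intensity difference in channel 2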
* marks the source's active call; other numbers are inactive results; i = inactive; · = no result given; + = active, no number.

SMILES | TNF necrop inh | Dynein transport | HSV replic up | Autophagy HCS | Furin inh | L929 necroptosis | zVAD necrop conf | others
COC(=O)c1sc(NC(=O)c2c(OC)cccc2OC)c(C#N)c1C | 0.7 | 0.304 | i | i | -17.2 | 2.5 | ·
O=S1(=O)CCN(Cc2ccc(Cl)c(C(F)(F)F)c2)CC1 | 2.1 | -0.697 | i | i | -20.8 | 1.1 | ·
Oc1ccccc1N=Cc1sc2ccccc2c1Cl | 4.9 | 0.171 | i | i | -23.9 | 86.2* | 3.1
COc1ccc(/C=N/Nc2ccccn2)cc1OC | 53.5* | -0.343 | i | · | -3.8 | 87.8* | 88.7*
CCCNC(=O)NS(=O)(=O)c1ccc(Cl)cc1 | 1.5 | -0.0877 | i | i | -26.1 | 3.1 | ·
COc1ccc(NC(=O)Nc2ccccn2)cc1OC | 8.3 | 0.299 | i | · | -9.4 | 76.5* | 35.5
O=C(c1cccnc1)N(Cc1ccccc1)c1ccccc1 | -2.5 | 0.533 | i | i | -11.9 | -0.3 | ·
CCC(C)c1ccc(O)c(NC(=O)c2cccnc2)c1 (stereo not given) | 24.2 | -0.313 | i | i | -18.6 | 0.1 | ·
CCOC(=O)C1(CCCc2ccccc2)CCN(C(=O)c2ccoc2)CC1 | 1.3 | -0.476 | i | i | -14.0 | 0.4 | ·
Cn1cnnc1SCC(=O)c1ccc(O)c(O)c1 | 1.9 | -0.914 | i | i | -7.7 | 1.3 | ·
CC1=CC(=Nc2c(C)n(C)n(-c3ccccc3)c2=O)C=CC1=O | -16.0 | -3.67* | i | · | -17.8 | 76.7* | 50.0* | Dynein inh conf=+
O=C1NCC(O)=C1C=Nc1ccccc1O | 13.7 | -0.433 | i | · | -10.2 | 76.5* | 6.8
COc1ccc(C(=O)O)cc1S(=O)(=O)NCCN(C)C | 1.1 | 0.896 | i | · | -18.4 | -0.1 | ·
COC(=O)/C(=C/c1cccnc1)NC(=O)c1ccccc1 | 0.3 | -0.63 | i | i | 3.4 | -1.3 | ·
COc1ccc(-c2nc(N3CCOCC3)nc3n[nH]c(N)c23)cc1 | -5.7 | -0.0534 | i | i | -5.3 | 75.4* | 42.6
CCOc1ncccc1C(=O)OCc1cccc([N+](=O)[O-])c1 | 0.6 | 1.54 | i | i | -34.1 | 1.2 | ·
CC1(C)CC(Nc2ccc(Nc3ccccc3)cc2)CC(C)(C)N1 | -26.0 | 3.06 | i | · | 5.9 | 1.9 | ·
Cc1ccc(C)c(SCC(=O)OC/C(O)=C(\C#N)c2nc3ccccc3[nH]2)c1 | -1.5 | -0.151 | i | i | -10.4 | 78.4* | 29.2
COc1cc(C(=O)NNC(=O)c2ccc(NC(=O)C(C)(C)C)cc2)cc(OC)c1OC | 1.2 | 0.218 | i | i | -18.8 | 1.3 | ·
FC(F)(F)c1cnc2c(-c3ccccc3)n[nH]c2c1 | 3.6 | -0.596 | i | i | -31.8 | 76.5* | 17.1
Cc1ccc(C2=Nc3ccccc3N(C(=O)c3ccccc3)C(C)C2)cc1 (stereo not given) | -0.4 | -0.111 | i | i | -11.7 | 0.7 | ·
COc1ccc(-n2cnnc2SCC(=O)Nc2cc(C(C)(C)C)nn2-c2ccccc2)cc1 | 16.9 | -0.562 | i | i | -6.1 | 85.1* | 81.0*
CCOc1ccc(NC(=O)Nc2ccc3nsnc3c2)cc1 | -1.3 | -0.619 | i | i | -18.0 | 81.0* | 0.5
N#Cc1cccc(NCC(=O)Nc2ccc3c(c2)OCCO3)c1 | 1.7 | -0.832 | i | i | -23.5 | 77.2* | 1.5
Cc1cc(C(=O)Cn2nc(C(=O)O)c3ccccc3c2=O)c(C)n1CCc1ccc(Cl)cc1 | -3.5 | 0.19 | i | i | -18.4 | 77.9* | 8.1
SMILES | TNF necrop inh | Dynein transport | HSV replic up | Autophagy HCS | Furin inh | L929 necroptosis | zVAD necrop conf | others
CCO[C@@H]1OC(C(=O)O)=C[C@H](c2ccc3c(c2)OCO3)[C@H]1CCCO | -0.3 | -1.07 | i | i | -28.8 | 0.2 | ·
CCn1c(=NC(=O)c2ccc(S(=O)(=O)N3CCOCC3)cc2)sc2cccc(OC)c21 | -9.6 | -0.946 | i | i | -14.7 | 76.6* | 8.3
COc1cccc(NC(=O)Nc2ccc(C(C)(C)C)cc2)c1 | 2.0 | 0.489 | i | i | -17.6 | 78.5* | 8.1
Cc1[nH]nc2c1C(c1c[nH]c3ccccc13)C(C#N)=C(N)O2 (stereo not given) | -4.7 | 0.361 | i | · | -18.5 | 76.6* | 36.6
CCN(CC)CCCNC(=O)c1cc(Sc2nnc(C)s2)nc2ccccc12 | 6.5 | 0.488 | i | i | -18.1 | 78.5* | 9.8
CCOC(=O)c1c(C)nc2c(c1-c1ccc(Cl)cc1)C(=O)CC(C)(C)C2 | -4.9 | -0.0944 | i | i | -7.4 | -0.3 | ·
CS(=O)(=O)N1N=C(c2ccccc2)CC1c1ccc2c(c1)OCO2 (stereo not given) | -2.1 | -7.76 | · | i | 3.6 | -0.5 | · | Dynein inh conf=i
CC(=Nc1ccccc1)C1=C(O)CC(C)(C)CC1=O | 0.4 | -0.801 | i | i | -12.1 | 0.4 | ·
N#Cc1ccccc1OCC(=O)OCC(=O)N1CCN(C(=O)c2ccco2)CC1 | -0.1 | 0.261 | i | i | -18.9 | 2.7 | ·
O=c1[nH][nH]cc1C=Nc1ccccc1Cl | -0.3 | 1.04 | i | i | -21.0 | 1.8 | ·
CN(Cc1cnccn1)Cc1cn(Cc2ccccc2)nc1-c1ccc2c(c1)OCO2 | 2.0 | 1.41 | i | i | -25.8 | -0.7 | ·
CCNC(=O)NC(=O)C(C)OC(=O)c1ccc(-n2nc(SC)sc2=S)cc1 (stereo not given) | 3.5 | -0.278 | i | i | -15.1 | 82.3* | 38.5
CCOC(=O)C1CCCN(CCC(=O)Nc2cccc(F)c2)C1 (stereo not given) | -2.8 | -0.0911 | i | i | -8.7 | -0.1 | ·
Nc1c(C(=O)NCC2CCCO2)c2nc3ccccc3nc2n1-c1ccccc1 (stereo not given) | -8.7 | 1.34 | i | i | -40.7 | 85.8* | 33.1
CCc1cccc(CC)c1NC(=O)CN1C2CCCC1CC(NC(=O)Nc1cccc(OC)c1)C2 (stereo not given) | 1.3 | 0.759 | i | i | -1.0 | 0.3 | ·
COc1cc(NC(=S)Nc2cccc(Cl)c2Cl)c(OC)cc1Cl | -5.6 | -0.64 | i | i | -18.9 | -0.3 | ·
Cc1ccc(NC(=O)c2cc(-c3ccco3)nc3ccccc23)cc1S(=O)(=O)N1CCOCC1 | -2.3 | -0.641 | i | i | -22.7 | 77.4* | 10.0
O=C(c1cc2ccc([N+](=O)[O-])cc2oc1=O)N1CCOCC1 | -0.1 | 0.237 | i | i | -29.3 | -0.5 | ·
Cc1ccc2c(c1)C(=C(C#N)C#N)C(=O)N2CCN1CCCCC1 | 6.4 | -1.27 | i | · | -11.5 | 89.8* | 39.2
C=CCOc1ccc(/C=C/C(C)=N\O)cc1 | 1.2 | 0.0893 | i | i | -8.4 | 78.9* | 10.1
CN(CC1CCCO1)S(=O)(=O)c1ccc(C(=O)Nc2nccs2)cc1 (stereo not given) | 60.6* | -0.373 | i | · | -17.0 | 87.1* | 102.8*
